Measurements reported in ChEMBL document CHEMBL1153063 (Bioorg Med Chem Lett, 2009).

What was measured:
[1] = biological target: Neuronal acetylcholine receptor subunit alpha-7 (Rattus norvegicus, UniProt Q05941); experiment: Displacement of [125I]BTX from rat alpha7 nAChR expressed in rat GH4C1 cells; format: cell-based, GH4-C1
Outline: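 GH₄C₁ cell binding with [¹²⁵I]-BTX; six-point dose–response curve in triplicate, values averaged.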

[2] = biological target: Neuronal acetylcholine receptor subunit alpha-7 (Rattus norvegicus) (UniProt Q05941); experiment: Agonist activity at rat alpha7 nAChR expressed in Xenopus oocytes at 32 uM by two-electrode voltage clamp technique relative to nicotine; format: functional, cell-based; conditions: Oocyte
Outline: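 Rat alpha7 nAChR cRNA (10–50 ng) injected into Xenopus oocytes defolliculated with collagenase (1.3 mg/mL, 3 h); oocytes kept in Barth's saline up to 2 weeks. Test compounds applied at 32 µM.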

[3] = biological target: Neuronal acetylcholine receptor; alpha4/beta2 (Rattus norvegicus, UniProt P09483+P12390); experiment: Displacement of L-[3H]Nicotine from alpha4beta2 nAChR in rat brain homogenate by rapid filtration method; format: tissue-based
[4] = biological target: Neuronal acetylcholine receptor subunit alpha-3 (Homo sapiens, UniProt P32297); experiment: Displacement of [3H]epibatidine from alpha3 nAChR in human IMR32 cells; format: cell-based, IMR-32
Outline: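 IMR32 cell binding with [³H]-epibatidine; six-point dose–response curve in triplicate, values averaged.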

[5] = Octanol-aqueous buffer partition coefficient, log D at pH 7.4; format: physicochemical
[6] = Aqueous solubility of the compound; format: physicochemical; conditions: buffer
[7] = biological target: hERG (KCNH2) (Homo sapiens, UniProt Q12809); experiment: Displacement of [3H]dofetilide from human ERG expressed in HEK293 cells at 10 uM; format: cell-based; conditions: HEK293 cells expressing human ERG, probe [3H]dofetilide
Outline: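 Binding of [³H]dofetilide to hERG stably expressed in HEK293 cells; reported as percent inhibition of binding.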

[8] = biological target: T1, 5-hydroxytryptamine receptor 3A (Homo sapiens, UniProt P46098); experiment: Displacement of [3H]LY278584 from human 5HT3 receptor expressed in HEK293 cells; format: cell-based
T1 sequence (P46098 whole entry): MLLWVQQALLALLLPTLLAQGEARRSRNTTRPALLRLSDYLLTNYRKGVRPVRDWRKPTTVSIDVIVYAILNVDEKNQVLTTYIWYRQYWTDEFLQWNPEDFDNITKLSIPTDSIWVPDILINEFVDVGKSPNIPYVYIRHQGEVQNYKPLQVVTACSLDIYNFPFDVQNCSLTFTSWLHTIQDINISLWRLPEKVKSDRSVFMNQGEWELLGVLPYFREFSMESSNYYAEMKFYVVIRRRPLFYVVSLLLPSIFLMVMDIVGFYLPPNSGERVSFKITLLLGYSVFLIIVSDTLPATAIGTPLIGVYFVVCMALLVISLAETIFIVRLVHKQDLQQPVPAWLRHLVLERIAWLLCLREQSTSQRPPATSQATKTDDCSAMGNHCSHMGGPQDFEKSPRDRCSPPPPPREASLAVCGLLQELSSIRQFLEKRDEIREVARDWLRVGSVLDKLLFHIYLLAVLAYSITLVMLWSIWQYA
Outline: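 HEK293 cells expressing human 5-HT₃; [³H]-LY278584 binding, six-point dose–response curve in triplicate, values averaged.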

[9] = Intrinsic clearance in human liver microsomes at 1 uM at pH 7.4 after 30 mins; format: ADME, Microsome
Outline: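 Pooled liver microsomes in phosphate buffer pH 7.4, 1 μM substrate; sampled at 30 min.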

[10] = Drug concentration in Sprague-Dawley rat brain at 5 mg/kg, sc after 1 hr; format: ADME, organism-based; parameters: dose 5 mg/kg, route subcutaneous; conditions: read-out: Drug uptake
Outline: (§1)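 Male Sprague-Dawley rats (n = 3) given 5 mg/kg s.c.; brain, plasma and CSF levels assessed 1 h post dose.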

[11] = Plasma concentration in Sprague-Dawley rat at 5 mg/kg, sc after 1 hr; format: ADME, organism-based; parameters: dose 5 mg/kg, route subcutaneous; outline: as §1
[12] = Ratio of drug level in brain to plasma in Sprague-Dawley rat at 5 mg/kg, sc after 1 hr; format: ADME, organism-based; parameters: dose 5 mg/kg, route subcutaneous
Outline: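 Male Sprague-Dawley rats (n = 3) received a single subcutaneous dose of 5 mg/kg. Brain, plasma and CSF drug levels were assessed 1 h post dose, and the brain level was expressed relative to the plasma level.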

[13] = Drug concentration in Sprague-Dawley rat CSF at 5 mg/kg, sc after 1 hr; format: ADME, organism-based, Cerebrospinal fluid; parameters: dose 5 mg/kg, route subcutaneous; conditions: read-out: Drug uptake; outline: as §1

Sequence of Neuronal acetylcholine receptor subunit alpha-3 (P32297 whole entry): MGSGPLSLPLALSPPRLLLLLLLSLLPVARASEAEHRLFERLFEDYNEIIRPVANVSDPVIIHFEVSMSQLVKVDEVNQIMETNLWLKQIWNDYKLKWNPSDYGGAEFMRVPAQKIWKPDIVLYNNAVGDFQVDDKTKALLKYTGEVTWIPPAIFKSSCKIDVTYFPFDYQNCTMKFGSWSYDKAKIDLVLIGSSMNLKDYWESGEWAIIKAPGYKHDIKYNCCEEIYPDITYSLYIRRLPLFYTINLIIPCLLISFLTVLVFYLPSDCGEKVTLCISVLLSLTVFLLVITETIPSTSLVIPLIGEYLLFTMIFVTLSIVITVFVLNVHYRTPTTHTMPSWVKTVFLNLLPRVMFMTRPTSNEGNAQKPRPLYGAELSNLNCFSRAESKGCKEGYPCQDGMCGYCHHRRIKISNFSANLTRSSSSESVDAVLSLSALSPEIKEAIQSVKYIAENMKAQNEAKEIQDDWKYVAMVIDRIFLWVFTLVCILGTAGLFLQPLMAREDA
Sequence of Neuronal acetylcholine receptor; alpha4/beta2 (P09483 whole entry): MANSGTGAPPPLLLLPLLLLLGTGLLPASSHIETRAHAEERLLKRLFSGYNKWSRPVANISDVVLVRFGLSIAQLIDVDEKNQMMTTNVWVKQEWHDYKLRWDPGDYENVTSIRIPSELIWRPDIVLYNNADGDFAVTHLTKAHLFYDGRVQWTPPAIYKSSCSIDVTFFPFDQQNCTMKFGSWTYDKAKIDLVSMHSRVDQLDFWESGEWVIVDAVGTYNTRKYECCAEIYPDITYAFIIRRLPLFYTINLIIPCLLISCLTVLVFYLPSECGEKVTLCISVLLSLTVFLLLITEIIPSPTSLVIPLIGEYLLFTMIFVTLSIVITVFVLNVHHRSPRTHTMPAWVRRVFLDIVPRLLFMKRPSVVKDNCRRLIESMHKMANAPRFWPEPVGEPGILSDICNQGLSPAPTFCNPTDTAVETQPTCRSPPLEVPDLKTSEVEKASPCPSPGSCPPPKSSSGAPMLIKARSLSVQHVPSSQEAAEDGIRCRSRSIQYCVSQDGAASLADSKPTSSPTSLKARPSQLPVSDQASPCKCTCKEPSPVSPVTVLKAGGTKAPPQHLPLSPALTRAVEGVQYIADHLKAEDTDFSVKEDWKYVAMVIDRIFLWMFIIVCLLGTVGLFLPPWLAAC
Sequence of Neuronal acetylcholine receptor; alpha4/beta2 (P12390 whole entry): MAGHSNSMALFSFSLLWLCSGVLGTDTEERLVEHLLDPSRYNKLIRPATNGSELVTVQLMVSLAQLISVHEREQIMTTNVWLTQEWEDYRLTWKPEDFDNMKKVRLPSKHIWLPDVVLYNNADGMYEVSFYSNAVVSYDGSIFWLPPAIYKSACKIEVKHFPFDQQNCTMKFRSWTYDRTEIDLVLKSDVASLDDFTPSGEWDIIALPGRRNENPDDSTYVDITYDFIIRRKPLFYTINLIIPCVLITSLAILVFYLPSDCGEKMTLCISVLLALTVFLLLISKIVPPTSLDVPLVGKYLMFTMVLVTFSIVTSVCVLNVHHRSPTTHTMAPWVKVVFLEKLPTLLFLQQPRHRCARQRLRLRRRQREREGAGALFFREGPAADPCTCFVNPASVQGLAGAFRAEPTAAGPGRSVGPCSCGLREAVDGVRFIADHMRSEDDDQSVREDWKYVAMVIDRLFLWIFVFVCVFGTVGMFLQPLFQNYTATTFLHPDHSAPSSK
Sequence of Neuronal acetylcholine receptor subunit alpha-7 (Rattus norvegicus) (Q05941 whole entry): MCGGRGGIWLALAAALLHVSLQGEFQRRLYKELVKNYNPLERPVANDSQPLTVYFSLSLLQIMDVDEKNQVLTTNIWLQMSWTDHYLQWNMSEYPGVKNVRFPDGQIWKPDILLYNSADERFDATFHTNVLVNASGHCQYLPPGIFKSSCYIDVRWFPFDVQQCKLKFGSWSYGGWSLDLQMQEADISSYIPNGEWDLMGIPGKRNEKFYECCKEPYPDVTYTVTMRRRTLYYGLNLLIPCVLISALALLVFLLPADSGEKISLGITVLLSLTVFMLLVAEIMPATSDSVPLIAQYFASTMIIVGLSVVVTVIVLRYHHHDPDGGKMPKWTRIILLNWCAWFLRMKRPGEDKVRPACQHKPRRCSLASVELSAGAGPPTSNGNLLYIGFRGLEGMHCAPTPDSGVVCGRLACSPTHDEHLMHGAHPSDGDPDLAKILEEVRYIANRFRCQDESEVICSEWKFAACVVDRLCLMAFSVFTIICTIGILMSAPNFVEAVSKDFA
Sequence of Neuronal acetylcholine receptor subunit alpha-7 (Q05941 whole entry): as above
Sequence of hERG (KCNH2) (Q12809 whole entry): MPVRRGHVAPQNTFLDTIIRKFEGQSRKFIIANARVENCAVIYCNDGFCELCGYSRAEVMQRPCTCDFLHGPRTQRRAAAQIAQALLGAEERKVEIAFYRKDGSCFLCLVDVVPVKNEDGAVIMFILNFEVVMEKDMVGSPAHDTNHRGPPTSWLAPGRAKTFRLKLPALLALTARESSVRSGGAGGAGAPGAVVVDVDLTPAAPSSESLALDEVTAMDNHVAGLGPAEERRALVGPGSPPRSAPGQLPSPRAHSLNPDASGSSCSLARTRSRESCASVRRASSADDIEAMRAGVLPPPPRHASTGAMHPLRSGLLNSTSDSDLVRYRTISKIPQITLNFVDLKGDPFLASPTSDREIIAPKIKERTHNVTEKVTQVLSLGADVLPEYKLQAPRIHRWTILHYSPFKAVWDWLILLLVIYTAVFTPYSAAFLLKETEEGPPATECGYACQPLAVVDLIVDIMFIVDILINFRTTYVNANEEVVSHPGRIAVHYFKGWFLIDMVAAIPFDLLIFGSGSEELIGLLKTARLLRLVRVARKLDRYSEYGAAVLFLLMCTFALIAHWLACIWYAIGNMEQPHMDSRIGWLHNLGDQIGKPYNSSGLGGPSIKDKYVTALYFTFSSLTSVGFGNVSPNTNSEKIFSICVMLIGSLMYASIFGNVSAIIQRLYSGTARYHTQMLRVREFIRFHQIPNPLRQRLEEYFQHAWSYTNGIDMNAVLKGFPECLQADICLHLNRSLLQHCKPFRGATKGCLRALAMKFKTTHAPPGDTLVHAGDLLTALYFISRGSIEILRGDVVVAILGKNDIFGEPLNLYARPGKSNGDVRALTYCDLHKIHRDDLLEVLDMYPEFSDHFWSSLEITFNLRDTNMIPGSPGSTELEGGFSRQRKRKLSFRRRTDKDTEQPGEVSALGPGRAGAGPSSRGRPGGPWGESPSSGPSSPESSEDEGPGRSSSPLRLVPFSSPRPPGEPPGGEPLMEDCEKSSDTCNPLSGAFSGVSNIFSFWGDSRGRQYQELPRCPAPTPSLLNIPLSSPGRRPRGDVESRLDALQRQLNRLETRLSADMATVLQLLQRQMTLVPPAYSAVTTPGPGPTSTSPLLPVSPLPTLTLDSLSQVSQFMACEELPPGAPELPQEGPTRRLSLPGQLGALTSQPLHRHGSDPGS

Compound	Ki [1]	Activity [2]	IC50 [3]	further results
O=C(Oc1ccc(-c2cccnc2)cc1)N1CCN2CCC1CC2	203 nM	189%	> 5000 nM	
O=C(OCc1ccccc1)N1CCN2CCC1CC2	3350 nM			
O=C(c1ccccc1)c1cccc(OC(=O)N2CCN3CCC2CC3)c1	11 nM	98%	2610 nM	
O=C(Oc1ccc(-c2ccccn2)cc1)N1CCN2CCC1CC2	354 nM	174%		
O=C(Oc1ccccc1)N1CCN2CCC1CC2	739 nM	99%	1040 nM	
O=C(c1ccccc1)c1ccc(OC(=O)N2CCN3CCC2CC3)cc1	95 nM	35%		
C[C@@H]1CN(C(=O)Oc2ccc(Br)cc2)C[C@H](C)N1	> 5000 nM	< 0.1%		
O=C(Oc1cccc(F)c1)N1CCN2CCC1CC2	35 nM	47%	1060 nM	
O=C(Oc1cccc(Br)c1)N1CCN2CCC1CC2	9.5 nM	70%		
O=C(Cc1ccc(Br)cc1)N1CCN2CCC1CC2	> 5000 nM	1.7%		
O=C(Oc1ccc(Cl)cc1)N1CCN2CCC1CC2	79 nM	145%	> 5000 nM	IC50 [4]: > 5000 nM
O=C(c1ccccc1)c1cc(OC(=O)N2CCN3CCC2CC3)ccc1Br	16 nM	201%	2040 nM	IC50 [4]: 1390 nM
O=C(Oc1cccc(Cl)c1)N1CCN2CCC1CC2	32 nM	77%	3500 nM	
O=C(Oc1ccc(Oc2ccccc2)cc1)N1CCN2CCC1CC2	212 nM	241%		
O=S(=O)(c1ccc(Br)cc1)N1CCN2CCC1CC2	> 4720 nM			
O=C(Oc1ccc(Cl)c(F)c1)N1CCN2CCC1CC2	86 nM	110%	6980 nM	IC50 [4]: 9960 nM
CN1CCCN(C(=O)Oc2ccc(Br)cc2)CC1	> 5710 nM	10%		
S=C(Oc1ccccc1)N1CCN2CCC1CC2	749 nM	28%		
O=C(Oc1ccc(-c2ccncc2)cc1)N1CCN2CCC1CC2	207 nM	191%		
O=C(Oc1ccc(Br)cc1)N1CCCN2CCC1CC2	383 nM	27%	> 10000 nM	
Cc1cccc(OC(=O)N2CCN3CCC2CC3)c1	25 nM	46%		

Compound	Ki [1]	Activity [2]	IC50 [3]	further results
C[C@@H]1CN(C(=O)Oc2ccc(Br)cc2)[C@@H](C)CN1	> 5000 nM			
O=C(Oc1ccc(F)cc1)N1CCN2CCC1CC2	537 nM	100%	1780 nM	
O=c1c(Br)ccc2n1C[C@@H]1CNC[C@H]2C1				IC50 [4]: 15.6 nM
O=C(Oc1ccc(Br)cc1)N1CCN2CCC1CC2 [SSR180711]		158%	> 5000 nM	IC50 [4]: > 6480 nM; logD [5]: 2.1; solubility [6]: > 65 µg/mL; inhibition at 10 µM [7]: 46%; IC50 [8]: > 3160 nM; CLint scaled at 1 µM [9]: < 6.8 mL/min/kg; concentration at 1 h [10]: 5460 ng/g; concentration at 1 h [11]: 648 ng/mL; Kp at 1 h [12]: 9.1; concentration at 1 h [13]: 774 nM
C[C@@H]1CN(C(=O)Oc2ccc(Br)cc2)CCN1	> 5000 nM	< 0.1%		
O=C(Oc1ccccc1Br)N1CCN2CCC1CC2	725 nM			
Cc1ccc(OC(=O)N2CCN3CCC2CC3)cc1	178 nM	202%		
O=C(Oc1cccc(Oc2ccccc2)c1)N1CCN2CCC1CC2	13 nM	40%		
O=C(Oc1ccc(Br)cc1)N1CCN2CCC(CC2)C1	763 nM		> 10000 nM	
O=C(Oc1ccc(Cl)c(Cl)c1)N1CCN2CCC1CC2	31 nM	195%		
O=C(Nc1ccc(Br)cc1)OC1CN2CCC1C2 (configuration not stated) [QUINUCLIDINE CARBAMATE]		90%		
O=C(Oc1ccc(-c2ccccc2)cc1)N1CCN2CCC1CC2	215 nM	111%		
Cc1cc(OC(=O)N2CCN3CCC2CC3)ccc1Br	50 nM	83%	7220 nM	IC50 [4]: 4020 nM
O=C(Oc1ccc(Br)c(Cl)c1)N1CCN2CCC1CC2	33 nM	203%	7120 nM	IC50 [4]: 2090 nM
O=C(Oc1ccc2ccccc2c1)N1CCN2CCC1CC2	23 nM	175%	9880 nM	IC50 [4]: 4910 nM; logD [5]: 2.3; solubility [6]: > 65 µg/mL; inhibition at 10 µM [7]: 8%; IC50 [8]: > 3160 nM; CLint scaled at 1 µM [9]: 12 mL/min/kg; concentration at 1 h [10]: 5290 ng/g; concentration at 1 h [11]: 463 ng/mL; Kp at 1 h [12]: 11.6; concentration at 1 h [13]: 343 nM
COc1ccc(OC(=O)N2CCN3CCC2CC3)cc1	201 nM	126%		
COc1cccc(OC(=O)N2CCN3CCC2CC3)c1	79 nM	26%		
O=C(Nc1ccc(Br)cc1)N1CCN2CCC1CC2	328 nM			
O=C(Oc1ccccc1Cl)N1CCN2CCC1CC2	868 nM			
O=C(Oc1cccc(-c2ccccc2)c1)N1CCN2CCC1CC2	9 nM	9%		
